# CHT allo act = human CHT allosteric activation. CHT-expressing cells, membrane potential dye, choline EC20; stronger effect = higher value; LV-AA mutant CHT in HEK293 cells. 310,000 tested, 0.49% active. Q9GZV3. B-score at 10 µM;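 active = initial fluorescence not abnormally high and integrated response B-score, plate-corrected, over 3 SD above library mean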
# proCasp3 act = activates human procaspase-3; P42574; recombinant procaspase-3 D3A, Ac-DEVD-pNA absorbance 405 nm; activation, % at 8.5 µM; 330,000 tested, 0.11% active;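 active = activation above the mean of all tested compounds plus 3 SD, cut at about 21% in these data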;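 also: 0% = DMSO alone and 100% = DMSO wells spiked with extra 5 µM PC-3 D3A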
# Target sequence (P42574 whole entry D9A/D28A/D175A): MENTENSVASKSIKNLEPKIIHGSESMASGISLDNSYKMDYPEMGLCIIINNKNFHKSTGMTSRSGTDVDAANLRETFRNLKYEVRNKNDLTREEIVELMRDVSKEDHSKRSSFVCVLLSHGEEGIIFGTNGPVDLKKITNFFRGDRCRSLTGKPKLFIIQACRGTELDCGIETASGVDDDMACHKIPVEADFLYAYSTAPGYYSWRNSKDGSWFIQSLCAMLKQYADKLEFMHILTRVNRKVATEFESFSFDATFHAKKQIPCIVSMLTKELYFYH
#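 Assay system: Procaspase-3 D3A mutant, all three cleavage aspartates alanine. Buffer or medium: Zinc-free HEPES saline buffer with Triton X-100. Times: 1 h compound preincubation, 2 h substrate hydrolysis at 25 °C. Measured by: 405 nm absorbance of p-nitroaniline, reads at 0 and 120 min. Read-out basis: percent activation relative to control range. Replicates: singlicate.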
# CHT block = human CHT choline transport inhibition; CHT-expressing cells, membrane potential dye, choline response; stronger effect = lower value; AID 488975; 310,000 tested, 0.86% active; B-score at 10 µM;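 active = B-score over 3 SD under the library average, and starting fluorescence ratio not unusually high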;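 also: choline stimulus applied at its EC90 after an EC20 pre-addition; B-score computed on integrated fluorescence ratio after choline addition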
# proCasp7 act = counter-screen: procaspase-7 (human) activation. P55210. recombinant procaspase-7, Ac-DEVD-pNA absorbance 405 nm; D23A/D198A/D206A triple mutant, cannot self-cleave; scale: DMSO 0, 5 µM enzyme 100. activation, % at 8.5 µM. 330,000 tested, 0.093% active. AID 463210;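 active = percent activation above the screen-wide mean plus 3 SD, cut at about 25% in these data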
# Target sequence (P55210 whole entry D23A/D198A/D206A): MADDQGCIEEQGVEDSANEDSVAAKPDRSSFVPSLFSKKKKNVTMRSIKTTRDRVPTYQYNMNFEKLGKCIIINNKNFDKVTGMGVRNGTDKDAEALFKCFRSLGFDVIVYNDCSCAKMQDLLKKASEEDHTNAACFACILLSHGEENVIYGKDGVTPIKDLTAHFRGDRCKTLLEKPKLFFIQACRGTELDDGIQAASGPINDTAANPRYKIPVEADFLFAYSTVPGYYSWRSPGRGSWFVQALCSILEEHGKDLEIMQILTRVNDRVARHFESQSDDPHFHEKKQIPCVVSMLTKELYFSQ
#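 Detection: p-Nitroaniline absorbance at 405 nm, read at 0 and 120 min; system: Uncleavable procaspase-7 mutant enzyme; evaluation: % activation from two-timepoint absorbance difference, scaled to controls; times: 1 h enzyme–compound preincubation and 2 h substrate reaction, both 25 °C; buffer or medium: Zinc-free HEPES pH 7.4 with 300 mM NaCl, 0.01% Triton X-100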
# CHT activ conf = human CHT activation, confirmatory screen | shares compounds with CHT allo act | CHT-expressing cells, membrane potential dye fluorescence (FDSS); % of choline EC20–EC90 response window; HEK293 expressing CHT LV-AA mutant; choline added at its EC20 | activation, % at 10 µM | 2,500 tested, 91% active | AID 504833;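 active = primary screen active, with duplicate mean activation above negative control mean plus 3 SD, cut at about 11% in these data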
# HEK293 MP dye = counter-screen for CHT activators: effect in parental HEK293 cells. shares compounds with CHT allo act. membrane potential dye fluorescence (FDSS); measured after EC20 choline addition. ratio readout change at 10 µM, hits read low. 2,500 tested, 62% active;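 active = duplicate-averaged ratio beyond 3 SD from buffer wells, up or down, though filed actives are nearly all decreases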
# Numbers without * were called inactive; i = inactive; nt = no result shown. Rows were chosen to be rich in hits. Some 1.3% of all compounds tested hit in one or more screens of this group.
SMILES,CHT allo act,proCasp3 act,CHT block,proCasp7 act,CHT activ conf,HEK293 MP dye
Cc1cccn2c(=O)c(/C=C(\C#N)C(=O)NC3CCS(=O)(=O)C3)c(Oc3ccccc3Cl)nc12 (stereo not given),i,1,i,1,8,-47*
CCCCc1nc2cc(C(=O)NC3CCOC(C)(C)C3)ccc2o1 (stereo not given),i,8,i,1,nt,nt
NC(=O)Cn1cnc2c(nnn2-c2ccc(F)cc2)c1=O,i,-1,i,5,nt,nt
O=C(N/N=C/c1ccc2cccnc2c1)c1ccco1,i,6,i,1,37*,i
Cc1ccc(-c2cc[n+](Cc3ccccc3)cc2)cc1,6.7*,-9,i,-5,58*,-42*
COc1ccc(S(=O)(=O)N2CCCCCC2)cc1NC(=O)CN(C)Cc1ccc2c(c1)OCO2,nt,-3,nt,-3,nt,nt
COCCCNc1ncnc2ccc(C)cc12,i,-1,i,11,18*,-34*
Cc1cc(NCCOCCO)n2c(nc3ccccc32)c1C#N,i,1,i,-1,51*,-59*
O=C(COC(=O)c1cc[n+]([O-])cc1)Nc1ccc(Cl)cc1Cl,nt,0,nt,-3,nt,nt
CCc1cc2c(CN3CCN(CCO)CC3)cc(=O)oc2cc1O,i,16,i,20,37*,-30*
C[N+](C)(C)CCCCCCCCCC[N+](C)(C)C,7.8*,0,i,9,43*,-52*
CNC(=S)NNC(=O)c1sccc1OCc1ccc(Cl)cc1Cl,i,9,i,-3,nt,nt
CC(=O)N=c1c(C#N)cc2c(=O)n3cccc(C)c3nc2n1Cc1ccco1,i,-8,i,-5,47*,-36*
C/C(Cl)=C\Cn1c(NCCc2ccccc2)nc2c1c(=O)n(C)c(=O)n2C,i,0,i,10,nt,nt
COc1ccc(OC)c(CNc2nc3ccccc3n2CCN2CCCCC2)c1,i,1,i,14,34*,i
CC(c1ccccc1)N1CC(C(=O)Nc2ccc(F)cc2)CC1=O (stereo not given),nt,-12,nt,1,nt,nt
CC(=O)c1ccc(OCCCCCCCOc2ccc(C(C)=O)cc2)cc1,i,-1,i,3,nt,nt
Cn1c(=O)[nH]c(=O)c2c1nc(SCCN1CCCCC1)n2Cc1ccccc1,9.9*,-2,i,11,58*,-61*
CCCOc1ccc(C(=O)NNC(=S)NC(C)=O)cc1,i,-3,i,-22,nt,nt
COc1ccc(Cl)cc1NC(=O)CN(C)Cc1cccs1,i,-5,i,1,nt,nt
CC(C)(C)c1ccc(OCC(=O)NNC(=O)CCc2ccccc2)cc1,i,2,i,-8,nt,nt
c1coc(CNc2nc(N3CCCCC3)nc3ccccc23)c1,i,9,i,-3,13*,i
COc1ccccc1CCC(=O)OCC(=O)NC1CC1,i,0,i,5,nt,nt
CN(CCO)c1ccc(-c2n[nH]c(=O)c3ccccc23)cc1[N+](=O)[O-],i,nt,i,nt,nt,nt
CC(=O)N=c1c(C#N)cc2c(=O)n3cccc(C)c3nc2n1CCCOC(C)C,i,-11,i,-2,44*,-45*
SMILES,CHT allo act,proCasp3 act,CHT block,proCasp7 act,CHT activ conf,HEK293 MP dye
Cc1ccc2c(c1)C1CN(C)CCC1N2C(=O)c1ccccc1NS(=O)(=O)c1ccc(F)cc1 (stereo not given),i,2,i,2,nt,nt
COc1cccc(OCC(O)CN2CCN(CCN3C(=O)c4cccc5cccc(c45)C3=O)CC2)c1 (stereo not given),i,11,i,2,nt,nt
COc1ccccc1C(=O)COC(=O)C(CCSC)NC(=O)COc1ccccc1 (stereo not given),i,-12,i,3,nt,nt
COc1ccc(NC(=O)COC(=O)c2cc3c(s2)CCC3)cc1,nt,-3,nt,7,nt,nt
Cc1ccc(N(C(=O)CNC(=O)c2cccs2)C(C(=O)NC2CCCC2)c2ccncc2)cc1 (stereo not given),i,-4,i,-8,nt,nt
CCCc1[nH]n(-c2ccc([N+](=O)[O-])cc2)c(=O)c1C=NCCCn1ccnc1,i,-5,i,6,37*,-48*
Cc1cc(N2CCOCC2)nc2ccc(NC(=O)CCC(=O)N3CCCC(C)C3)cc12 (stereo not given),i,5,i,6,41*,-36*
CCOc1ccc(CCNC(=O)CN2C(=O)c3cccnc3Oc3ccc(Cl)cc32)cc1,i,2,i,0,nt,nt
CC(C)CN(C(=O)CSc1nnc(-c2cccs2)n1N)c1c(N)n(Cc2ccccc2)c(=O)[nH]c1=O,6.7*,12,i,10,26*,i
Cc1c(CCOC(=O)c2ccccc2)sc[n+]1CC(=O)c1ccc(Br)cc1,i,2,i,-5,nt,nt
COc1ccc(CC(=O)NNc2ncnc3c2cnn3Cc2ccccc2)cc1OC,i,-3,i,-3,nt,nt
CC[n+]1c(C)sc2c(C)cc(C)cc21,7.8*,-26,i,-22,62*,-60*
Cc1csc(NC(=O)CN2C(=O)c3ccccc3S2(=O)=O)n1,i,1,i,-3,nt,nt
Cc1cc(F)ccc1S(=O)(=O)Nc1ccc(C(=O)N2CCCCCC2)cc1,nt,12,nt,5,nt,nt
c1cc(-c2nnc(-c3ccncc3)o2)ccn1,8.7*,5,i,-9,77*,-59*
Cc1[nH]c2ccccc2c1/C=N/Nc1ccc([N+](=O)[O-])cc1,i,-24,i,2,17*,i
Cc1nnc(NCCc2ccccc2)c2ccccc12,7.2*,-6,i,7,39*,-49*
CC1CCCN(C(=O)COC(=O)c2cc(-c3cccs3)nn2-c2ccccc2)C1 (stereo not given),i,-2,i,3,nt,nt
Cc1cc(C)nc(NC(=O)c2cnc3sccn3c2=O)n1,9.1*,0,i,2,52*,-51*
C=CCn1c(SCC(=O)Nc2ccc(OC)cc2)nc2c([nH]c3ccccc32)c1=O,i,6,i,8,nt,nt
COc1ccc(OC)c(/C=C/C(=O)N(C)CC(=O)Nc2ccc(N3CCOCC3)cc2)c1,nt,0,nt,-1,nt,nt
Cc1ccn2cc(CCNS(=O)(=O)c3ccc4c(c3)OCCO4)nc2c1,i,-9,i,9,25*,i
